{"source": "ChEMBL document CHEMBL1649139", "about": "“A novel gene, erm(41), confers inducible macrolide resistance to clinical isolates of Mycobacterium abscessus but is absent from Mycobacterium chelonae” (2009)", "format_in_all_cases": "functional", "key": {"[1]": {"system": "Mycobacteroides abscessus", "assay": "Antimicrobial activity against Mycobacterium abscessus isolate MC879-2 at day 3 preincubated with 0.1 ug/ml for 3 days by broth microdilution method"}, "[2]": {"system": "Mycobacteroides abscessus", "assay": "Antimicrobial activity against Mycobacterium abscessus isolate MC958 at day 7 preincubated with 0.1 ug/ml erythromycin for 3 days by broth microdilution method"}, "[3]": {"system": "Mycobacteroides abscessus", "assay": "Antimicrobial activity against Mycobacterium abscessus isolate MC958 at day 14 preincubated with 0.1 ug/ml for 3 days by broth microdilution method", "method_in_brief": "(§1)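 To test inducible resistance, cultures were preincubated for 3 days in clarithromycin or erythromycin, within 0.01–1 μg/ml. The period was set so cultures passed at least two generations, judged by turbidity increase. Clarithromycin MIC was then determined by CLSI-conforming broth microdilution and read on the stated day, from day 3 up to 14.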"}, "[4]": {"system": "Mycobacteroides abscessus", "assay": "Antimicrobial activity against Mycobacterium abscessus isolate MC879-2 at day 5 by broth microdilution method", "conditions": "isolate MC879-2, 120 h"}, "[5]": {"system": "Mycobacteroides abscessus", "assay": "Antimicrobial activity against Mycobacterium abscessus isolate MC1028 at day 9 by broth microdilution method", "conditions": "isolate MC1028, 216 h", "method_in_brief": "(§2)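 Clarithromycin MIC by CLSI-conforming broth microdilution. Before testing, cultures were preincubated for 3 days, either in medium alone or in clarithromycin or erythromycin (tested range 0.01–1 μg/ml). Preincubation ran for at least two generations, judged by turbidity increase. Plates were read on day 3 and on extended incubation at days 5 to 14.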"}, "[6]": {"system": "Mycobacteroides abscessus", "assay": "Antimicrobial activity against Mycobacterium abscessus isolate MC723 at day 7 preincubated with 0.1 ug/ml for 3 days by broth microdilution method", "method_in_brief": "(§3)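 Clarithromycin MIC by broth microdilution following CLSI guidelines. Before testing, organisms were preincubated for 3 days in medium alone or in clarithromycin or erythromycin (0.01–1 μg/ml), long enough for at least two generations judged by turbidity increase. MICs were read on day 3 and again on extended incubation out to day 14.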"}, "[7]": {"system": "Mycobacteroides abscessus", "assay": "Antimicrobial activity against Mycobacterium abscessus isolate MC723 at day 5 preincubated with 0.1 ug/ml for 3 days by broth microdilution method", "method_in_brief": "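Clinical M. abscessus isolates were preincubated for 3 days, either in medium alone or in clarithromycin or erythromycin at 0.01 to 1 μg/ml, allowing at least two generations of growth judged by turbidity. The clarithromycin MIC was then determined by CLSI-conforming broth microdilution, with plates read on day 3 and on extended incubation (days 5 to 14).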"}, "[8]": {"system": "Mycolicibacterium smegmatis", "assay": "Antimicrobial activity against Mycobacterium smegmatis transformed with erm allele Mycobacterium abscessus isolate MC879 by broth microdilution method"}, "[9]": {"system": "Mycobacteroides abscessus", "assay": "Antimicrobial activity against Mycobacterium abscessus isolate MC1448 at day 5 preincubated with 0.1 ug/ml for 3 days by broth microdilution method", "method_in_brief": "as §3"}, "[10]": {"system": "Mycobacteroides abscessus", "assay": "Antimicrobial activity against Mycobacterium abscessus isolate MC723 at day 14 preincubated with 0.1 ug/ml erythromycin for 3 days by broth microdilution method", "method_in_brief": "as §3"}, "[11]": {"system": "Mycobacteroides abscessus", "assay": "Antimicrobial activity against Mycobacterium abscessus isolate MC719 at day 14 preincubated with 0.1 ug/ml for 3 days by broth microdilution method", "method_in_brief": "as §3"}, "[12]": {"system": "Mycobacteroides abscessus", "assay": "Antimicrobial activity against Mycobacterium abscessus isolate MAB30 at day 14 by broth microdilution method", "conditions": "isolate MAB30, 336 h", "method_in_brief": "as §2"}, "[13]": {"system": "Mycobacteroides abscessus", "assay": "Antimicrobial activity against Mycobacterium abscessus isolate MC723 at day 9 by broth microdilution method", "conditions": "isolate MC723, 216 h", "method_in_brief": "as §3"}, "[14]": {"system": "Mycobacteroides abscessus", "assay": "Antimicrobial activity against Mycobacterium abscessus isolate MC958 at day 3 by broth microdilution method", "conditions": "isolate MC958, 72 h", "method_in_brief": "(§4)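 Clarithromycin MIC by broth microdilution following CLSI guidelines. Organisms were preincubated […], for 3 days before the assay. This allowed at least two generations, judged by the rise in turbidity. The MIC was read at the stated day, with incubation extended from day 3 to as long as 14 days.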"}, "[15]": {"system": "Mycobacteroides abscessus", "assay": "Antimicrobial activity against Mycobacterium abscessus isolate MC879 at day 7 by broth microdilution method", "conditions": "isolate MC879, 168 h", "method_in_brief": "as §4"}, "[16]": {"system": "Mycobacteroides abscessus", "assay": "Antimicrobial activity against Mycobacterium abscessus isolate MC719 at day 7 preincubated with 0.1 ug/ml erythromycin for 3 days by broth microdilution method", "method_in_brief": "as §3"}, "[17]": {"system": "Mycobacteroides abscessus", "assay": "Antimicrobial activity against Mycobacterium abscessus isolate MC1028 at day 3 by broth microdilution method", "conditions": "isolate MC1028, 72 h", "method_in_brief": "as §2"}, "[18]": {"system": "Mycobacteroides abscessus", "assay": "Antimicrobial activity against Mycobacterium abscessus isolate MAB30 at day 3 preincubated with 0.1 ug/ml for 3 days by broth microdilution method", "method_in_brief": "as §2"}, "[19]": {"system": "Mycobacteroides abscessus", "assay": "Antimicrobial activity against Mycobacterium abscessus isolate MC1448 at day 7 preincubated with 0.1 ug/ml for 3 days by broth microdilution method", "method_in_brief": "as §3"}, "[20]": {"system": "Mycobacteroides abscessus", "assay": "Antimicrobial activity against Mycobacterium abscessus isolate MC724 at day 3 preincubated with 0.1 ug/ml for 3 days by broth microdilution method", "method_in_brief": "as §1"}, "[21]": {"system": "Mycobacteroides abscessus", "assay": "Antimicrobial activity against Mycobacterium abscessus isolate MC1448 at day 9 preincubated with 0.1 ug/ml erythromycin for 3 days by broth microdilution method", "method_in_brief": "as §3"}, "[22]": {"system": "Mycobacteroides abscessus", "assay": "Antimicrobial activity against Mycobacterium abscessus isolate MC1028 at day 14 preincubated with 0.1 ug/ml erythromycin for 3 days by broth microdilution method", "method_in_brief": "as §2"}, "[23]": {"system": "Mycobacteroides abscessus", "assay": "Antimicrobial activity against Mycobacterium abscessus isolate MC723 at day 7 preincubated with 0.1 ug/ml erythromycin for 3 days by broth microdilution method", "method_in_brief": "as §3"}, "[24]": {"system": "Mycobacteroides abscessus", "assay": "Antimicrobial activity against Mycobacterium abscessus isolate MC958 at day 3 preincubated with 0.1 ug/ml for 3 days by broth microdilution method", "method_in_brief": "as §1"}, "[25]": {"system": "Mycobacteroides abscessus", "assay": "Antimicrobial activity against Mycobacterium abscessus isolate MC1448 at day 7 preincubated with 0.1 ug/ml erythromycin for 3 days by broth microdilution method", "method_in_brief": "as §3"}, "[26]": {"system": "Mycobacteroides abscessus", "assay": "Antimicrobial activity against Mycobacterium abscessus isolate MC879 at day 5 preincubated with 0.1 ug/ml for 3 days by broth microdilution method", "method_in_brief": "as §1"}, "[27]": {"system": "Mycobacteroides abscessus", "assay": "Antimicrobial activity against Mycobacterium abscessus isolate MC1448 at day 5 by broth microdilution method", "conditions": "isolate MC1448, 120 h", "method_in_brief": "as §3"}, "[28]": {"system": "Mycobacteroides abscessus", "assay": "Antimicrobial activity against Mycobacterium abscessus isolate MAB30 at day 14 preincubated with 0.1 ug/ml for 3 days by broth microdilution method", "method_in_brief": "as §2"}, "[29]": {"system": "Mycobacteroides abscessus", "assay": "Antimicrobial activity against Mycobacterium abscessus isolate MC1448 at day 9 by broth microdilution method", "conditions": "isolate MC1448, 216 h", "method_in_brief": "as §3"}, "[30]": {"system": "Mycobacteroides abscessus", "assay": "Antimicrobial activity against Mycobacterium abscessus isolate MC1028 at day 7 preincubated with 0.1 ug/ml erythromycin for 3 days by broth microdilution method", "method_in_brief": "as §2"}, "[31]": {"system": "Mycobacteroides abscessus", "assay": "Antimicrobial activity against Mycobacterium abscessus isolate MC724 at day 3 by broth microdilution method", "conditions": "isolate MC724, 72 h", "method_in_brief": "as §4"}, "[32]": {"system": "Mycobacteroides abscessus", "assay": "Antimicrobial activity against Mycobacterium abscessus isolate MC958 at day 14 by broth microdilution method", "conditions": "isolate MC958, 336 h", "method_in_brief": "as §4"}, "[33]": {"system": "Mycobacteroides abscessus", "assay": "Antimicrobial activity against Mycobacterium abscessus isolate MC958 on day 10 by broth microdilution method", "conditions": "isolate MC958, 240 h"}, "[34]": {"system": "Mycobacteroides abscessus", "assay": "Antimicrobial activity against Mycobacterium abscessus isolate MC958 at day 7 preincubated with 0.1 ug/ml for 3 days by broth microdilution method"}, "[35]": {"system": "Mycobacteroides abscessus", "assay": "Antimicrobial activity against Mycobacterium abscessus isolate MC719 at day 3 by broth microdilution method", "conditions": "isolate MC719, 72 h", "method_in_brief": "as §3"}, "[36]": {"system": "Mycobacteroides abscessus", "assay": "Antimicrobial activity against Mycobacterium abscessus isolate MC1448 at day 9 preincubated with 0.1 ug/ml for 3 days by broth microdilution method", "method_in_brief": "as §3"}}}
{"smiles": "CC[C@H]1OC(=O)[C@H](C)[C@@H](O[C@H]2C[C@@](C)(OC)[C@@H](O)[C@H](C)O2)[C@H](C)[C@@H](O[C@@H]2O[C@H](C)C[C@H](N(C)C)[C@H]2O)[C@](C)(OC)C[C@@H](C)C(=O)[C@H](C)[C@@H](O)[C@]1(C)O", "note": "[CLARITHROMYCIN]", "values": [{"measurement": "MIC", "setting": "[1]", "value": "> 32", "unit": "µg/mL"}, {"measurement": "MIC", "setting": "[2]", "value": "> 32", "unit": "µg/mL"}, {"measurement": "MIC", "setting": "[3]", "value": "> 32", "unit": "µg/mL"}, {"measurement": "MIC", "setting": "[4]", "value": "> 32", "unit": "µg/mL"}, {"measurement": "MIC", "setting": "[5]", "value": "≤ 0.5", "unit": "µg/mL"}, {"measurement": "MIC", "setting": "[6]", "value": "> 32", "unit": "µg/mL"}, {"measurement": "MIC", "setting": "[7]", "value": 4, "unit": "µg/mL"}, {"measurement": "MIC", "setting": "[8]", "value": 2, "unit": "µg/mL"}, {"measurement": "MIC", "setting": "[9]", "value": "> 32", "unit": "µg/mL"}, {"measurement": "MIC", "setting": "[10]", "value": "> 32", "unit": "µg/mL"}, {"measurement": "MIC", "setting": "[11]", "value": "> 32", "unit": "µg/mL"}, {"measurement": "MIC", "setting": "[12]", "value": "≤ 0.5", "unit": "µg/mL"}, {"measurement": "MIC", "setting": "[13]", "value": "> 32", "unit": "µg/mL"}, {"measurement": "MIC", "setting": "[14]", "value": "≤ 0.5", "unit": "µg/mL"}, {"measurement": "MIC", "setting": "[15]", "value": 8, "unit": "µg/mL"}, {"measurement": "MIC", "setting": "[16]", "value": "> 32", "unit": "µg/mL"}, {"measurement": "MIC", "setting": "[17]", "value": "≤ 0.5", "unit": "µg/mL"}, {"measurement": "MIC", "setting": "[18]", "value": "≤ 0.5", "unit": "µg/mL"}, {"measurement": "MIC", "setting": "[19]", "value": "> 32", "unit": "µg/mL"}, {"measurement": "MIC", "setting": "[20]", "value": "≤ 0.5", "unit": "µg/mL"}, {"measurement": "MIC", "setting": "[21]", "value": "> 32", "unit": "µg/mL"}, {"measurement": "MIC", "setting": "[22]", "value": "≤ 0.5", "unit": "µg/mL"}, {"measurement": "MIC", "setting": "[23]", "value": "> 32", "unit": "µg/mL"}, {"measurement": "MIC", "setting": "[24]", "value": "≤ 0.5", "unit": "µg/mL"}, {"measurement": "MIC", "setting": "[25]", "value": "> 32", "unit": "µg/mL"}, {"measurement": "MIC", "setting": "[26]", "value": 4, "unit": "µg/mL"}, {"measurement": "MIC", "setting": "[27]", "value": "> 32", "unit": "µg/mL"}, {"measurement": "MIC", "setting": "[28]", "value": "≤ 0.5", "unit": "µg/mL"}, {"measurement": "MIC", "setting": "[29]", "value": "> 32", "unit": "µg/mL"}, {"measurement": "MIC", "setting": "[30]", "value": "≤ 0.5", "unit": "µg/mL"}, {"measurement": "MIC", "setting": "[31]", "value": "≤ 0.5", "unit": "µg/mL"}, {"measurement": "MIC", "setting": "[32]", "value": "> 32", "unit": "µg/mL"}, {"measurement": "MIC", "setting": "[33]", "value": 32, "unit": "µg/mL"}, {"measurement": "MIC", "setting": "[34]", "value": "> 32", "unit": "µg/mL"}, {"measurement": "MIC", "setting": "[35]", "value": "≤ 0.5", "unit": "µg/mL"}, {"measurement": "MIC", "setting": "[36]", "value": "> 32", "unit": "µg/mL"}]}
